{"source": "ChEMBL document CHEMBL1123559", "about": "“Inhibition of phenylethanolamine N-methyltransferase (PNMT) by aromatic hydroxy-substituted 1,2,3,4,-tetrahydroisoquinolines: further studies on the hydrophilic pocket of the aromatic ring binding region of the active site” (J Med Chem, 1987)", "molecules": {"B1": {"name": "Phenylethanolamine N-methyltransferase (Bos taurus), P10938 (protein)", "chain": "MSGTDRSQAAGAVPDSDPGLAAVSSAYQRFEPRAYLRNNYAPPRGDLSCPDGVGPWKLRCLAQTFATGEVSGRTLIDIGSGPTIYQLLSACAHFEDITMTDFLEVNRQELRLWLREEPGAFDWSVYSQHVCLIEGKGESWQEKECQLRARVKRILPIDVHRPQPLGAGGLAPLPADALVSAFCLEAVSPDLASFQRALDHITTLLRPGGHLLLIGALEESWYLAGEARLAVVPVREEEVREALVRTATRCGICARTPMPAHLQTGVDDVKGIFFTRAQKKVGV"}}, "data": [{"target": "T1, Phenylethanolamine N-methyltransferase (Bos taurus, UniProt P10938)", "T1 sequence (P10938 whole entry)": "B1 chain", "assay": "In vitro inhibition of bovine phenylethylamine N-methyl-transferase (PNMT) using radiochemical assay.", "units": {"Ki": "µM"}, "values": [{"molecule": "Oc1cccc2c1CNCC2", "Ki": 1080}, {"molecule": "COc1ccc2c(c1)CNCC2", "Ki": 20}, {"molecule": "N[C@H]1C2CCC1c1cc(O)ccc12", "note": "(some centres undefined)", "Ki": 108}, {"molecule": "COc1cccc2c1CNCC2", "Ki": 3.8}, {"molecule": "COc1cccc2c1C1CCC2[C@@H]1N", "note": "(some centres undefined)", "Ki": 1100}, {"molecule": "N[C@@H]1CC2CC1c1c(O)cccc12", "note": "(some centres undefined)", "Ki": "> 3000"}, {"molecule": "c1ccc2c(c1)CCNC2", "note": "[1,2,3,4-TETRAHYDROISOQUINOLINE]", "Ki": 10.3}, {"molecule": "COc1ccc2c(c1)C1CCC2[C@@H]1N", "note": "(some centres undefined)", "Ki": 735}, {"molecule": "N[C@@H]1CC2CC1c1cccc(O)c12", "note": "(some centres undefined)", "Ki": "> 10000"}, {"molecule": "Oc1cc2c(cc1O)CNCC2", "Ki": 5.7}, {"molecule": "Oc1ccc2c(c1)CNCC2", "Ki": 2.6}, {"molecule": "COc1ccc2c(c1)C1CC2[C@H](N)C1", "note": "(some centres undefined)", "Ki": 1260}, {"molecule": "COc1cccc2c1C1CC2C[C@H]1N", "note": "(some centres undefined)", "Ki": "> 2000"}, {"molecule": "COc1ccc2c(c1)C1CC2C[C@H]1N", "note": "(some centres undefined)", "Ki": "> 2000"}, {"molecule": "Oc1cccc2c1CCNC2", "Ki": 90}, {"molecule": "N[C@H]1C2CCC1c1c(O)cccc12", "note": "(some centres undefined)", "Ki": "> 4000"}, {"molecule": "Oc1ccc2c(c1)CCNC2", "Ki": 7.8}, {"molecule": "COc1cccc2c1CCNC2", "Ki": 550}, {"molecule": "COc1cccc2c1C1CC2[C@H](N)C1", "note": "(some centres undefined)", "Ki": "> 2000"}, {"molecule": "NS(=O)(=O)c1ccc2c(c1)CNCC2", "Ki": "[…]"}]}, {"test_system": "not listed separately", "assay": "Ratio of Vmax to Km", "set-up": "unit not given here", "values": [{"molecule": "COc1ccc2c(c1)C1CCC2[C@@H]1N", "note": "(some centres undefined)", "Ratio": 0.08}, {"molecule": "NC1C2CC[C@H]1c1ccccc12", "note": "(some centres undefined)", "Ratio": 0.12}, {"molecule": "N[C@@H]1CC2C[C@@H]1c1ccccc12", "Ratio": 0.01}, {"molecule": "COc1ccc2c(c1)C1CC2[C@H](N)C1", "note": "(some centres undefined)", "Ratio": 0.01}, {"molecule": "N[C@@H]1CC2CC1c1cc(O)c(O)cc12", "note": "(some centres undefined)", "Ratio": 0.06}, {"molecule": "COc1cccc2c1C1CC2[C@H](N)C1", "note": "(some centres undefined)", "Ratio": 0.02}]}, {"compound": "COc1ccc2c(c1)C1CC2[C@H](N)C1", "assay": "(§1) In vitro inhibition of Phenylethylamine N-Methyltransferase (PNMT) using radiochemical assay.", "summary_of_the_method": "(§2)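 Bovine adrenal PNMT, partially purified through isoelectric precipitation, was used with phenylethanolamine as the variable substrate. At least three inhibitor concentrations were tested, all below levels giving mixed kinetics. The mix held pH 8.0 phosphate, unlabeled AdoMet (10 μM stock) and [methyl-3H]AdoMet, run 30 min at 37 °C. After a borate quench, product was extracted into toluene/isoamyl alcohol and scintillation counted. Ki and mode came from 1/V vs 1/S plots.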", "units": {"Km": "µM"}, "values": [{"molecule": "B1", "Km": 602}]}, {"compound": "COc1ccc2c(c1)C1CCC2[C@@H]1N", "assay": "as §1", "summary_of_the_method": "as §2", "units": {"Km": "µM"}, "values": [{"molecule": "B1", "Km": 294}]}, {"compound": "COc1cccc2c1C1CC2[C@H](N)C1", "assay": "as §1", "summary_of_the_method": "as §2", "units": {"Km": "µM"}, "values": [{"molecule": "B1", "Km": 970}]}, {"compound": "N[C@@H]1CC2C[C@@H]1c1ccccc12", "assay": "as §1", "summary_of_the_method": "as §2", "units": {"Km": "µM"}, "values": [{"molecule": "B1", "Km": 392}]}, {"compound": "COc1ccc2c(c1)C1CC2[C@H](N)C1", "assay": "(§3) In vitro inhibition of Phenylethylamine N-Methyltransferase (PNMT) using radiochemical assay expressed as Vmax", "units": {"Vmax": "nmol/min/mg"}, "values": [{"molecule": "B1", "Vmax": 0.06}]}, {"compound": "COc1ccc2c(c1)C1CCC2[C@@H]1N", "assay": "as §3", "units": {"Vmax": "nmol/min/mg"}, "values": [{"molecule": "B1", "Vmax": 0.23}]}, {"compound": "COc1cccc2c1C1CC2[C@H](N)C1", "assay": "as §3", "units": {"Vmax": "nmol/min/mg"}, "values": [{"molecule": "B1", "Vmax": 0.22}]}, {"compound": "N[C@@H]1CC2CC1c1cc(O)c(O)cc12", "assay": "as §3", "units": {"Vmax": "nmol/min/mg"}, "values": [{"molecule": "B1", "Vmax": 0.44}]}]}
